The text below walks through data of ChEMBL document CHEMBL4130369, “Structure-activity relations of rosmarinic acid derivatives for the amyloid β aggregation inhibition and antioxidant properties” (Eur J Med Chem, 2017).

Experiment [1] concerns the target T1, Amyloid-beta precursor protein (Homo sapiens, UniProt P05067). The experiment is described as follows: Inhibition of QD-labeled amyloid beta (1 to 42) (unknown origin) aggregation after 24 hrs by inverted fluorescence microscopic method. Put shortly:
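Modified MSHTS: 30 μM Aβ(1-42) plus 30 nM QD-labeled Aβ(1-42) with serial compound concentrations in PBS containing 5% EtOH and 3% DMSO, 37°C, 24 h. Coaggregates were imaged by inverted fluorescence microscopy with a color CCD. SD of pixel fluorescence in the well centre (100×100 pixels) was plotted against concentration, and EC50 was fitted by global EC50-shift fitting.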

Experiment [2] in a line: Antioxidant activity assessed as inhibition of DPPH radical at 100 uM incubated for 20 mins measured for 60 mins relative to control. In kind it is functional. Put shortly:
(§1)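 DPPH (40 μL of 1 mM stock) in EtOH; test compound added from 2 mM or 10 mM DMSO stocks at rt. Absorbance at 517 nm read continuously for 60 min. Radical trapping capacity was calculated from the 20 min reading.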
For orientation: The DPPH test is a chemical assay of radical scavenging.

A short description of experiment [3]: Antioxidant activity assessed as inhibition of DPPH radical at 500 uM incubated for 20 mins measured for 60 mins relative to control. Format: functional. In a few lines: as §1
A short description of experiment [4]: Inhibition of butter milk XOD (unknown origin) at 100 uM using xanthine as substrate after 8 mins relative to control. Put shortly: (§2)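 Butter-milk xanthine oxidase in 100 mM phosphate buffer, pH 7.6, with compound added in DMSO. Reaction started with 500 μM xanthine (solution concentration) at rt and stopped after 8 min with 1N HCl. Absorbance at 290 nm was compared with enzyme-activity and blank wells to calculate % inhibition.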

Experiment [5] is described as follows: Inhibition of butter milk XOD (unknown origin) at 10 uM using xanthine as substrate after 8 mins relative to control. In a few lines:
as §2

Experiment [6] deals with T1, Amyloid-beta precursor protein. The experiment is described as follows: Inhibition of QD-labeled amyloid beta (1 to 42) (unknown origin) aggregation assessed as change in fluorescence at 20.3 uM after 24 hrs by inverted fluorescence microscopic method (reference value: 6.77). Put shortly:
(§3)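 Aβ(1-42) (30 μM) was co-incubated with 30 nM QD-labeled Aβ(1-42) and compound in PBS containing 5% EtOH and 3% DMSO at 37°C for 24 h. Coaggregates were imaged by inverted fluorescence microscope with a colour CCD camera. The read-out was the SD of fluorescence intensity over the central 100 × 100 pixels. Aggregation parameters came from Boltzmann fitting of SD versus time, compared with the no-inhibitor control.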

The target is the same in experiment [7]. The experiment is described as follows: Inhibition of QD-labeled amyloid beta (1 to 42) (unknown origin) aggregation assessed as lag time of aggregation at 20.3 uM after 24 hrs by inverted fluorescence microscopic method (reference value: 4.44 mins).
The target is the same in experiment [8]. In words: Inhibition of QD-labeled amyloid beta (1 to 42) (unknown origin) aggregation assessed as aggregation growth rate at 20.3 uM after 24 hrs by inverted fluorescence microscopic method (reference value: 0.533 /min).
For experiment [9] the target is unchanged. The experiment is described as follows: Inhibition of QD-labeled amyloid beta (1 to 42) (unknown origin) aggregation assessed as change in fluorescence at 5.13 uM after 24 hrs by inverted fluorescence microscopic method (reference value: 6.77). Put shortly: as §3
Experiment [10] has the same target. The experiment is described as follows: Inhibition of QD-labeled amyloid beta (1 to 42) (unknown origin) aggregation assessed as aggregation growth rate at 5.13 uM after 24 hrs by inverted fluorescence microscopic method (reference value: 0.533 /min).
Experiment [11] has the same target. In words: Inhibition of QD-labeled amyloid beta (1 to 42) (unknown origin) aggregation assessed as lag time of aggregation at 5.13 uM after 24 hrs by inverted fluorescence microscopic method (reference value: 4.44 mins).
A short description of experiment [12]: Inhibition of butter milk XOD (unknown origin) at 1 uM using xanthine as substrate after 8 mins relative to control. In a few lines:
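Buttermilk xanthine oxidase in 100 mM phosphate buffer pH 7.6 was mixed with compound in DMSO. The reaction was started with xanthine solution (500 μM as added) and run at rt for 8 min, then stopped with 1N HCl. Absorbance was read at 290 nm, and % inhibition was calculated against enzyme-activity and blank wells.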

T1 sequence (P05067 whole entry): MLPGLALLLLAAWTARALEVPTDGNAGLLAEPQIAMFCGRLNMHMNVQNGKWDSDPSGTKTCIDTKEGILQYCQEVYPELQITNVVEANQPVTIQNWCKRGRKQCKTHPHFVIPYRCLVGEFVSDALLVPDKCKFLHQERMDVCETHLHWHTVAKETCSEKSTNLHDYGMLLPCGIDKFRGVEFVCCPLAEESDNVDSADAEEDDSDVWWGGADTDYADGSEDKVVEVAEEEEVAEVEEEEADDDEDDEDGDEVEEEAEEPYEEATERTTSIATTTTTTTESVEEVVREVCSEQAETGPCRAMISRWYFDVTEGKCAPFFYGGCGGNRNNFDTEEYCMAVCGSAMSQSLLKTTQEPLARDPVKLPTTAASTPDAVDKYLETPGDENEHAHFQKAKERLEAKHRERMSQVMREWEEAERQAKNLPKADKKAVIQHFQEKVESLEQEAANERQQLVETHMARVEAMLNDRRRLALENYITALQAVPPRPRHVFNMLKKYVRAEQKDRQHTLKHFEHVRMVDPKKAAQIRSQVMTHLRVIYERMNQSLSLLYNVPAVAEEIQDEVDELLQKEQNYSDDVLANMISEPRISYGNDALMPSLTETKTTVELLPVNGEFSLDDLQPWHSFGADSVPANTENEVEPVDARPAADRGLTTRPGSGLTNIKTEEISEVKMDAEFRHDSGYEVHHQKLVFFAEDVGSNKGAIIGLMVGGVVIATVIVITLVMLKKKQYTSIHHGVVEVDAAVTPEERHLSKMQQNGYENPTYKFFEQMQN

Regarding `CCCCCNC(=O)/C=C/c1ccc(O)c(O)c1`, in experiment [1], the EC50 turned out to be 11.4 µM. For the same compound, the inhibition was 40% in [2], 53% in experiment [3], 33% in [4] and under 10% in experiment [5].

`C=CCOC(=O)/C=C/c1ccc(O)c(O)c1` came in with an EC50 in experiment [1] of 23.2 µM. Moreover, the inhibition in [2] is 46%; in [3], 62%; in [4], 22%; in [5], under 10%.

The compound `CCCCCCC(=O)/C=C/c1ccc(O)c(O)c1` registered an EC50 in experiment [1] of 2.82 µM. Further, the inhibition in [2] worked out at 48%; in [3], 62%; in [4], 76%; in [5], 12%.

In experiment [1], `O=C(CCc1ccccc1)OCCc1ccc(O)c(O)c1` yielded a concentration for a half-maximal effect (EC50) of 5.93 µM. The inhibition in experiment [2] was 38%; in experiment [3], 54%; in [4], under 10%; in experiment [5] it was under 10%.

For `O=C(/C=C/c1ccc(O)c(O)c1)OCCc1ccc(O)c(O)c1`, in experiment [1], the concentration giving a half-maximal response (EC50) came out at 20.6 µM. In addition, the inhibition in experiment [2] was determined as 37%; in experiment [3], 46%; in experiment [4] it was 80%; in experiment [5], 26%.

`CC1=NN(c2ccccc2)C(=O)C1`: the inhibition in [2] fell in the range of 50 to 53%; in [3] it was 71 to 75%.

For `O=C(/C=C/c1ccc(O)c(O)c1)O[C@H](Cc1ccc(O)c(O)c1)C(=O)O` [ROSMARINIC ACID], the EC50 in experiment [1] was 20.3 µM. In [6], the Flu intensity worked out at 3.4. Also, the inhibition in experiment [2] is 47%; in [3], 66%; in experiment [4] it was 27%; in experiment [5] it was under 10%. Besides, the TIME in [7] came to 0.093 h. Further, the K in experiment [8] is 0.508 min⁻¹.

As to `CCCCCCOC(=O)/C=C/c1ccc(O)c(O)c1` [HEXYLCAFFEATE], the Flu intensity in experiment [9] is 3.68. The same compound displayed an EC50 in experiment [1] of 5.13 µM. Moreover, the inhibition in experiment [2] was 45%; in [3], 61%; in experiment [4] it was under 10%; in experiment [5], 10%. For the same compound, the K in experiment [10] amounted to 0.19 min⁻¹. In addition, in experiment [11], the TIME worked out at 0.0183 h.

As for `CCCCCCCCCOC(=O)/C=C/c1ccc(O)c(O)c1`, the EC50 in experiment [1] stood at 9.52 µM. The inhibition in experiment [2] is 45%; in [3] it was 61%; in [4], 40%; in [5], under 10%.

In experiment [1], `COc1ccc(CCOC(=O)/C=C/c2ccc(O)c(O)c2)cc1OC` registered an EC50 of 39.5 µM. Also, the inhibition was found to be 43% in experiment [2], 59% in [3], 43% in experiment [4] and 50% in [5].

In turn, `O=C(CCc1ccccc1)OCCc1ccccc1` returned an EC50 in experiment [1] of 4540 µM. For the same compound, the inhibition in experiment [2], in experiment [3], in experiment [4] and in experiment [5] was under 10% each time.

In experiment [1], `CCCCCOC(=O)/C=C/c1ccc(O)c(O)c1` displayed a half-maximal effective concentration (EC50) of 2.58 µM. In addition, the inhibition in [2] was 46%; in experiment [3], 62%; in experiment [4] it was over 90%; in experiment [5], 11%.

Consider `O=C(/C=C/c1ccccc1)OCCc1ccccc1` [PHENETHYL CINNAMATE], for which, in experiment [1], a half-maximal response (EC50) required 1040 µM. For the same compound, the inhibition in [2], in experiment [3], in experiment [4] and in [5] was under 10% throughout.

As to `COC(=O)/C=C/c1ccc(O)c(O)c1` [METHYLCAFFEATE], the EC50 in [1] worked out at 67.7 µM. The inhibition was 48% in [2], 64% in experiment [3], 65% in experiment [4] and under 10% in experiment [5].

In turn, `CCCCOC(=O)/C=C/c1ccc(O)c(O)c1` [BUTYL CAFFEATE] came in with an EC50 in experiment [1] of 12 µM. In addition, the inhibition was 46% in experiment [2], 62% in experiment [3], over 90% in experiment [4] and under 10% in experiment [5].

The compound `O=C(O)/C=C/c1ccc(O)c(O)c1` [CAFFEIC ACID] displayed a concentration for a half-maximal effect (EC50) in [1] of 216 µM. Besides, the inhibition in [2] was 49%; in experiment [3], 63%; in [4], under 10%; in experiment [5], under 10%.

The compound `O=C(/C=C/c1ccc(O)c(O)c1)OCCCCCCO` registered a half-maximal effective concentration (EC50) in [1] of 54.8 µM. For the same compound, the inhibition in [2] was 42%; in [3], 55%; in [4], 51%; in experiment [5], under 10%.

In [1], `O=C(/C=C/c1ccc(O)c(O)c1)OCCCCCO` displayed an EC50 of 80.1 µM. Moreover, the inhibition is 41% in experiment [2], 54% in experiment [3], 84% in experiment [4] and under 10% in experiment [5].

In experiment [1], `O=C(/C=C/c1ccc(O)c(O)c1)NCCc1ccc(O)c(O)c1` had an EC50 of 69 µM. The inhibition was 47% in [2], 64% in experiment [3], 30% in [4] and under 10% in experiment [5].

On to `Oc1ncnc2[nH]ncc12`, for which the inhibition in [12] is under 10%; in experiment [5] it was over 90%.

In the case of `O=C(CCc1ccc(O)c(O)c1)OCCc1ccc(O)c(O)c1`, in [1], a half-maximal response (EC50) required 14.9 µM. Moreover, the inhibition in [2] is 37%; in experiment [3] it was 49%; in [4], 21%; in experiment [5] it was under 10%.

In turn, `COc1ccc(CCOC(=O)CCc2ccccc2)cc1OC` returned an EC50 in experiment [1] of 274 µM. The inhibition in experiment [2], in experiment [3], in experiment [4] and in experiment [5] was under 10% in each case.

As to `O=C(/C=C/c1ccc(O)c(O)c1)OCCc1ccccc1` [CAFFEIC ACID PHENETHYL ESTER], the response in [1] was half-maximal at 8.41 µM (EC50). Further, the inhibition is 35% in experiment [2], 51% in [3], 62% in [4] and under 10% in experiment [5].

`O=C(/C=C/c1ccccc1)OCCc1ccc(O)c(O)c1` yielded an EC50 in experiment [1] of 7.95 µM. Further, the inhibition was 40% in experiment [2], 56% in experiment [3], 22% in experiment [4] and under 10% in experiment [5].

As for `CCCOC(=O)/C=C/c1ccc(O)c(O)c1`, the concentration for a half-maximal effect (EC50) in experiment [1] came to 24.7 µM. The inhibition in experiment [2] is 46%; in [3], 63%; in experiment [4], 61%; in experiment [5], under 10%.

With `NC(=O)C(Cc1ccc(O)c(O)c1)OC(=O)/C=C/c1ccc(O)c(O)c1` (stereo not given), the EC50 in experiment [1] is 21.9 µM. Also, the inhibition in [2] stood at 39%; in [3], 48%; in experiment [4], 82%; in experiment [5], 38%.

`CCCCCCCOC(=O)/C=C/c1ccc(O)c(O)c1` gave a concentration for a half-maximal effect (EC50) in [1] of 10.4 µM. Besides, the inhibition in experiment [2] was found to be 46%; in experiment [3] it was 63%; in experiment [4], 25%; in experiment [5], 11%.

A word on the EC50: it is the concentration at which the effect is half-maximal. The low end stands for a more potent agent, the high end for a less potent agent. Usually inhibition stands for the share of the control response that was lost under treatment.
